# Hits are enriched below; roughly 2.6% of the tested compounds scored in any of these assays.
# Platelet DG rel: inhibitors of platelet dense granule secretion, primary screen, cell-based, MLPCN, human platelets. human platelet-rich plasma, SFLLRN dense granule ATP release, luminescence. inhibition, %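 (compounds screened at 7.5 µM in platelet-rich plasma)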. actives 0.22% (n = 300,000). AID 1663, 2009;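 active = mean replicate score, as percent of positive control, at or above 50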
# Rce1 inh: yeast Rce1p protease inhibitors, primary screen, biochemical, fluorescence, cell-free homogeneous | CAAX prenyl protease 2 (Saccharomyces cerevisiae (strain ATCC 204508 / S288c)), Q03530 | yeast membranes, quenched prenylated peptide cleavage fluorescence | calls only | actives 0.27% (n = 290,000) | AID 2563, 2010;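 active = fall in fluorescence gain of 50% or more versus controls, with final raw signal at or below 3038400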;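 note: plate controls were neutral control wells for no effect and wells lacking membranes for full effect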
# Target sequence (Q03530 whole entry, looked up): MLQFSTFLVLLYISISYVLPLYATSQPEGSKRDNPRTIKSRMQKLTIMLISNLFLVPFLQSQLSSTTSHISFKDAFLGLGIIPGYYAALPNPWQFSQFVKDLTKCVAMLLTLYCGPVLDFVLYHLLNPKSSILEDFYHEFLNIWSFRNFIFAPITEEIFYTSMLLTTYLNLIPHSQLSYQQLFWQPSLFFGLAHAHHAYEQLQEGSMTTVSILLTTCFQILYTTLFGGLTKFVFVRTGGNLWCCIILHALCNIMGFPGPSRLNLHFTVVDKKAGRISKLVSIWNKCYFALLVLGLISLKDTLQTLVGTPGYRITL
# TAAR1 antagonist: human TAAR1 antagonists, primary screen, Fluo-8 calcium fluorescence, CHO RD-HGA16 cells; Trace amine-associated receptor 1 (Homo sapiens), Q96RJ0; antagonist; inhibition, % at 3 µM; actives 1.5% (n = 360,000); AID 624466, 2012;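 active = inhibition above a per-plate cutoff, the mean inhibition of test compounds on that plate plus 3 SD, cut at about 49% in these data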;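 note: 0% = DMSO plus EC80 beta-PEA response and 100% = DMSO alone without agonist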
# Target sequence (Q96RJ0 whole entry, looked up): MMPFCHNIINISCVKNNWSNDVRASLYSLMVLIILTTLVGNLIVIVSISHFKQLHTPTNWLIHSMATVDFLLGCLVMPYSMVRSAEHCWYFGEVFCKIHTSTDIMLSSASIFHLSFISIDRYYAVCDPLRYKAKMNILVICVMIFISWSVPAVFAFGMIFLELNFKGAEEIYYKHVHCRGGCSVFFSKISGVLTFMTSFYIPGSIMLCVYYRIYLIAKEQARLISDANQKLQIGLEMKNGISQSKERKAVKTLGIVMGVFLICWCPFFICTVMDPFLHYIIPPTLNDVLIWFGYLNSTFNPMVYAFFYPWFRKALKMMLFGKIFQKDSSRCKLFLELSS
#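 Assay system: CHO-derived RD-HGA16 cells stably expressing human TAAR1 plus Gα16. Timing: 140 s kinetic read after compound, 140 s after agonist. Technique: kinetic Fluo-8 calcium fluorescence measurement. Measure: % inhibition of agonist calcium response.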
# VLA-4 inh: inhibition in human VLA-4 binding assay, primary screen, VLA-4 allosteric modulator project, MLPCN library, flow cytometry, VLA-4 expressing cells | ligand binding flow cytometry | inhibition, % (about 7 µM as worked out from the volumes in the protocol) | Integrin alpha-4 (Homo sapiens), P13612 | actives 0.2% (n = 330,000); in the data active = inhibition above about 50%
# TAAR1 ag: human TAAR1 agonists, primary screen, Fluo-8 calcium fluorescence, CHO RD-HGA16 cells; Trace amine-associated receptor 1 (Homo sapiens), Q96RJ0; vehicle wells 0%, saturating PEA agonist 100%; activation, % at 3 µM; actives 0.99% (n = 360,000); AID 624467, 2012;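 active = activation above the mean activation of all test compounds in the run plus 3 SD, cut at about 38% in these data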
#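 System: CHO RD-HGA16 cells carrying human TAAR1 plus Gα16; Incubation: 17-24 h seeding, 75 min 37 °C dye, 30 min RT; Measured by: Fluo-8 fluorescence, 5 s baseline then 140 s kinetic read; Control set: DMSO and PEA EC100; Replication: single well for each compound.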
# nonsel antag count: nonselective antagonists in TAAR1 counter-screen cells, counter-screen for hTAAR1 antagonist project, cell-based, fluorescence, calcium | shares compounds with TAAR1 antagonist | counterscreen cell line, antagonist mode | inhibition, % at 3 µM | actives 77% (n = 2,400) | AID 651780, 2012; in the data active = inhibition above about 22%;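 note: CHO-Ga16 host cells stimulated with ATP at an EC80 level; 0% = agonist EC80 plus vehicle and 100% = vehicle without agonist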
# TAAR1 ant conf: human TAAR1 antagonists, retest of hits, confirmation, cell-based, fluorescence | shares compounds with TAAR1 antagonist | TAAR1-expressing cells, fluorescence antagonist read-out | inhibition, % at 3 µM | actives 40% (n = 2,400); in the data active = inhibition above about 49%;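 note: CHO-Ga16 host cells challenged with agonist PEA near its EC80; 0% = agonist at EC80 plus vehicle and 100% = vehicle with no agonist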
# Ga16 nonsel ag: calcium activation in Ga16-expressing cells, counter-screen for TAAR1 antagonist project, cell-based, fluorescence | activation, % at 3 µM | shares compounds with TAAR1 antagonist | agonist counterscreen | actives 18% (n = 2,400) | AID 651953, 2012; in the data active = activation above about 12%;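 note: 0% = vehicle wells and 100% = saturating stimulus response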
# TAAR1 ag counter: TAAR1 activation by candidate antagonists – cell-based, fluorescence, counter-screen for TAAR1 antagonist project; shares compounds with TAAR1 antagonist; hTAAR1 cell line, agonist mode; activation, % at 3 µM; actives 2% (n = 2,400); in the data active = activation above about 37%;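 note: CHO cells stably expressing TAAR1 with calcium dye readout; 0% = DMSO vehicle and 100% = full agonist response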
# Numbers without * were called inactive; i = inactive; . = no result shown.
SMILES,Platelet DG rel,Rce1 inh,TAAR1 antagonist,VLA-4 inh,TAAR1 ag,nonsel antag count,TAAR1 ant conf,Ga16 nonsel ag,TAAR1 ag counter
CC(C)(C)OC(=O)NCCCCCNC(=O)c1[nH]cnc1C(=O)Nc1ccc(Cl)cc1,.,.,55.3*,16.2,15.0,26.5*,41.9,4.7,3.4
Cc1cccc(/C=C2\Sc3ccc(C(=O)N4CCC(C(N)=O)CC4)cc3N(C)C2=O)c1,-6.1,i,60.2*,9.8,7.5,17.6,26.0,5.9,5.5
COC(=O)[C@@]12C[C@@H](CC(=O)N3CCSCC3)C(=O)N(CCc3ccc(OC)c(OC)c3)C1=CCC(C)(C)C2,.,.,-9.4,.,2.4,.,.,.,.
COc1cccc(CNn2c(-c3cccc(C)c3)nc3ccccc3c2=O)c1O,-0.4,i,54.2*,6.3,4.4,13.3,38.8,7.2,5.1
CC1CCCC(C)N1C(=O)COC(=O)c1cc(Br)ccc1Cl (stereo not drawn),13.7,i,-0.8,5.9,11.7,.,.,.,.
Cc1nn(-c2ccccc2)c(N2CCCC2)c1/C=N/NC(=O)c1cc2ccccc2cc1O,-3.1,i,50.9*,18.1,11.4,44.0*,49.8*,11.9*,10.7
COc1ccc(O)c(CNn2c(-c3ccc(Br)cc3)nc3ccccc3c2=O)c1,-5.0,i,43.0,5.8,1.4,.,.,.,.
Cc1ccc(C(=O)NCC(c2ccc(F)cc2)N2CCOCC2)s1 (stereo not drawn),.,.,-11.2,1.5,-0.6,.,.,.,.
O=C(NCCn1cc(SCc2ccccc2)c2ccccc21)c1c(F)cccc1F,-1.8,i,85.4*,18.9,1.9,32.2*,47.1,3.7,-1.0
O=C(Cc1c[nH]c2ccccc12)Nc1ccc(Nc2cccnc2)c(-c2cc(F)cc(F)c2)c1,.,.,89.0*,.,18.3,36.2*,57.0*,14.3*,15.2
Cc1cccc(-c2cc(C(=O)Nc3c(C)n(C)n(-c4ccccc4)c3=O)c3ccccc3n2)c1,-1.8,.,70.2*,-4.8,8.9,31.1*,46.7,7.2,5.9
Cc1ccc2c(C)c(C(=O)N3CCC(O)(c4ccccc4)CC3)oc2c1C,-5.8,i,-45.7,5.9,-2.1,.,.,.,.
COc1ccccc1OCC(=O)Nc1cccc(-c2nc3ccccc3o2)c1,-7.5,i,65.6*,5.8,7.5,33.4*,45.9,4.0,5.8
O=C(CCN1C(=O)C2C3CC(C(Br)C3Br)C2C1=O)OCC(=O)c1cccc([N+](=O)[O-])c1 (stereo not drawn),3.2,i,16.1,1.7,0.7,.,.,.,.
C/C(=N\NC(=O)c1ccncc1)c1cccc(NC(=O)c2ccc(C(C)(C)C)cc2)c1,3.4,i,76.0*,-3.8,10.4,37.0*,54.0*,10.8,8.1
Cc1cccc(-c2cc(C(=O)Nc3cccnc3)c3ccccc3n2)c1,1.9,.,58.5*,11.8,1.2,17.1,28.3,5.3,3.4
CC1CN(S(=O)(=O)c2cc(C(=O)NCc3ccncc3)ccc2Cl)CC(C)O1 (stereo not drawn),.,.,-10.8,12.9,0.8,.,.,.,.
CC(=O)n1cc([C@@H]2C=C(C(=O)N3CCN(Cc4ccccc4)CC3)O[C@H](OCc3ccc(CO)cc3)C2)c2ccccc21,0.3,i,52.1*,-0.4,14.8,17.5,33.9,9.4,13.8
COC(=O)[C@@]12C[C@@H](CC(=O)N3CCCC3)C(=O)N(Cc3ccccc3)C1=CCC(C)(C)C2,.,.,-11.5,.,2.3,.,.,.,.
O=C(Nc1ccc(N2CCN(C(=O)c3ccco3)CC2)c(Cl)c1)c1cccs1,-1.0,i,49.6*,-9.3,17.6,30.6*,38.4,7.6,10.1
c1ccc(SCCOCCN2CCOCC2)cc1,-8.0,i,-2.0,6.4,0.0,.,.,.,.
COC(=O)CSc1nc2ccc(NC(=O)c3ccccc3C(=O)N3CCOCC3)cc2s1,-2.6,i,54.8*,-2.6,22.4,24.4*,50.3*,9.2,7.7
CC(=O)Nc1ccc2c(c1)-c1ccc(F)cc1C2=O,.,.,5.7,.,2.5,.,.,.,.
Cc1[nH]c2ccccc2c1C(=O)CSc1nccc(=O)[nH]1,0.5,i,-23.1,-4.8,1.7,.,.,.,.
COc1cc(NC(=O)CSc2nnc(-c3ccncc3)o2)cc(OC)c1OC,5.8,i,-24.9,-23.4,4.8,.,.,.,.
SMILES,Platelet DG rel,Rce1 inh,TAAR1 antagonist,VLA-4 inh,TAAR1 ag,nonsel antag count,TAAR1 ant conf,Ga16 nonsel ag,TAAR1 ag counter
COc1ccccc1CNC(=O)c1cc(-c2ccccc2)nn1CC1CC(c2cccnc2)=NO1 (stereo not drawn),0.6,i,53.3*,15.1,13.7,20.3,47.4,8.5,10.9
Oc1ccccc1CNCC12CC3CC(CC(C3)C1)C2,7.6,i,-10.0,-52.1,3.2,.,.,.,.
CCOC(=O)c1ccc2ncc(C(=O)OCC)c(Nc3ccc(N4CCOCC4)cc3)c2c1,-11.0,i,57.3*,-0.9,9.9,36.2*,56.7*,5.9,3.4
COc1cccc(NC(=O)COc2cccc(-n3cnnn3)c2)c1,-1.3,i,17.9,0.6,5.2,.,.,.,.
COc1ccc(NC(=O)CN2C(=O)NC3(CCCc4ccccc43)C2=O)c(OC)c1 (stereo not drawn),.,.,7.3,14.5,5.6,.,.,.,.
CC1=C(C(=O)N(C(C)C)C(C)C)CC(CC(=O)NCCc2ccccn2)C(=O)N1CCC1=CCCCC1 (stereo not drawn),.,.,-10.5,.,1.6,.,.,.,.
Cc1ccc(OCCCC(=O)N2CCN(S(=O)(=O)c3cccc(F)c3)CC2)cc1,14.5,i,2.7,-9.1,12.9,.,.,.,.
Cc1ccc2c(c1)-c1c(cnn1CC(=O)N1CCCN(Cc3ccccc3F)C1)CO2,-4.1,i,75.3*,2.5,14.2,27.7*,51.8*,9.9,9.6
COc1ccc(CCN2C(=O)c3[nH]nc(-c4ccccc4O)c3C2c2cccc(Cl)c2)cc1 (stereo not drawn),-2.3,i,58.7*,-7.7,12.2,19.4,40.0,8.1,11.6
CN(C)C(=O)COC(=O)c1ccccc1OCC(=O)Nc1ccc(SC(F)F)cc1,-7.2,i,63.7*,14.3,16.7,32.1*,51.1*,10.6,8.2

# Screening results (PubChem)
